Data as given in ChEMBL document CHEMBL1140539, “Modification of cap group in delta-lactam-based histone deacetylase (HDAC) inhibitors” (Bioorg Med Chem Lett, 2007).

Key:
[1] = system: HCT-15; test: Growth inhibition of human HCT15 cells by SRB assay; assay type: functional
[2] = biological target: Histone deacetylase; test: Inhibition of HDAC in HeLa cell lysates; assay type: protein assay, Homo sapiens
[3] = system: NUGC-3; test: Growth inhibition of human NUGC3 cells by SRB assay; assay type: functional
[4] = system: PC-3; test: Growth inhibition of human PC3 cells by SRB assay; assay type: functional
[5] = system: MDA-MB-231; test: Growth inhibition of human MDA-MB-231 cells by SRB assay; assay type: functional
[6] = system: ACHN; test: Growth inhibition of human ACHN cells by SRB assay; assay type: functional
[7] = biological target: Histone deacetylase (Homo sapiens) (UniProt Q13547+O15379+Q9UBN7+Q92769+Q9UQL6+Q8WUI4+Q9BY41+Q96DB2+P56524+Q9UKV0+Q969S8); conditions: HeLa
[8] = system: MDA-MB-231; test: Antitumor activity against MDA-MB-231 cells xenografted BALB/c nude mouse assessed as body weight at 30 mg/kg, ip for 15 days; assay type: functional, Homo sapiens; conditions: route intraperitoneal
Method in brief: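 Nude mice carrying MDA-MB-231 human breast xenografts were dosed once daily by intraperitoneal injection at 30 mg/kg. Dosing began once tumours reached 50–60 mm³.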

[9] = system: MDA-MB-231; test: Antitumor activity against MDA-MB-231 cells xenografted BALB/c nude mouse at 30 mg/kg, ip for 15 days; assay type: functional, Homo sapiens; conditions: MDA-MB-231, ip, 360 h, route intraperitoneal

Structure (SMILES)	GI50 [1] [µM]	IC50 [2] [µM]	GI50 [4] [µM]	GI50 [5] [µM]	GI50 [6] [µM]	IC50 [7] [µM]	GI50 [3] [µM]	Activity [8] [%]	inhibition in vivo at 30 mg/kg [9] [%]
COc1cccc(CN2CCC=C(CCC(=O)NO)C2=O)c1	9.03	1.94	> 10	3.92	7.6				
COc1ccccc1CN1CCC=C(CCC(=O)NO)C1=O	> 10	0.86	> 10	> 10	> 10				
CC(=O)Nc1ccc(CN2CCC=C(CCC(=O)NO)C2=O)cc1		0.82	> 10						
Cc1ccc(S(=O)(=O)Nc2ccc(CN3CCC=C(CCC(=O)NO)C3=O)cc2)cc1	> 10	0.59	1.8	0.56	0.37				
O=C(CCC1=CCCN(Cc2ccc(F)cc2)C1=O)NO	9.96	0.56							
O=C(CCC1=CCCN(Cc2ccc(Br)cc2)C1=O)NO	1.72	0.45	3.15	1.63	2.48				
O=C(CCCCCCC(=O)Nc1ccccc1)NO [VORINOSTAT]					2.22			100	
O=C(CCC1=CCCN(Cc2ccc([N+](=O)[O-])cc2)C1=O)NO	> 10	0.23	3.01	0.47	5.21		1.11		
Cc1ccccc1CN1CCC=C(CCC(=O)NO)C1=O	> 10	2.97	> 10	4.92	> 10				
COc1ccc(CN2CCC=C(CCC(=O)NO)C2=O)cc1	6.89	0.44	7.08	3.86	1.67				
Cc1ccc(CN2CCC=C(CCC(=O)NO)C2=O)cc1	8.51	2.1	8.1	1.43	5				
Cc1cccc(CN2CCC=C(CCC(=O)NO)C2=O)c1	> 10	1.9	> 10	8.12	4.38				

Second part, led by results:

GI50 [1] [µM]	IC50 [2] [µM]	GI50 [4] [µM]	GI50 [5] [µM]	GI50 [6] [µM]	IC50 [7] [µM]	Structure (SMILES)	GI50 [3] [µM]	Activity [8] [%]	inhibition in vivo at 30 mg/kg [9] [%]
1.67	0.11	1.69	1.47	1.82		O=C(CCC1=CCCN(CCCCc2cccc3ccccc23)C1=O)NO	2.01		
> 10	0.51	> 10	6.03	> 10		O=C(CCC1=CCCN(Cc2ccc(NC(=O)c3ccccc3)cc2)C1=O)NO	> 10		
4.56	0.2	2.95	1.28	2.67		O=C(CCC1=CCCN(CCCCc2ccc(-c3ccccc3)cc2)C1=O)NO	4.2		
5.43	0.32	2.58	2.53	6.62		O=C(CCC1=CCCN(CCc2cccc3ccccc23)C1=O)NO	3.26		
1	0.23	0.53	0.28	1.18		O=C(CCC1=CCCN(CCc2ccc(-c3ccccc3)cc2)C1=O)NO	1.65		
					> 10	O=C(CCC1=CCCN(Cc2ccc3ccccc3c2)C1=O)NO			
0.53	0.03	0.3	0.56	0.46		O=C(CCC1=CCCN(CCCc2ccc3ccccc3c2)C1=O)NO	0.79		
3.19	0.27	3.23	1.04	2.49		O=C(CCC1=CCCN(CCCc2ccc(-c3ccccc3)cc2)C1=O)NO	3.7		
1.16	0.037	0.61	0.28	1.18		O=C(CCC1=CCCN(CCc2ccc3ccccc3c2)C1=O)NO	0.37	94	51
